Measured values from ChEMBL document CHEMBL1124244, “Design and synthesis of a series of combined vasodilator/beta-adrenoceptor antagonists based on 6-arylpyridazinones” (1988).

Experiments:
[1] = target: Beta-1 adrenergic receptor (Homo sapiens) (UniProt P08588); assay: Beta-1 adrenergic receptor antagonsim of compound expressed as inhibition of isoprenaline-induced tachycardia in the ganglion-blocked anesthetized cat; type: functional; conditions: Felis catus
Summary of the method: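 Ganglion-blocked anesthetized cats (pempidine 5 mg kg⁻¹ iv, left to stabilize; rectal temperature held at 37 °C; heart rate from blood pressure pulse). Compounds given iv via cephalic vein. ID50 is dose for 50% inhibition of standard isoprenaline-induced tachycardia. Percent inhibition logit-transformed; ≥3 animals, ≥3 doses; 95% confidence limits by Fieller's theorem.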

[2] = target: Adrenergic receptor beta (Homo sapiens) (UniProt P08588+P07550+P13945); assay: Intrinsic Sympathomimetic Activity (ISA) determined from the ratio of the maximal compound and isoprenaline induced tachycardia in anesthetized ganglion blocked cats following intravenous administration; type: functional, organism-based; conditions: Felis catus; target entry is the homologue from another species
Summary of the method: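 Ganglion-blocked (pempidine 5 mg kg⁻¹ iv) anesthetized cats at 37 °C; heart rate from blood pressure pulse. Full isoprenaline dose-response (0.01–10 μg kg⁻¹) obtained first. Cannula washed with saline, then cumulative iv dose-response to compound in 50% PEG 400, raised until maximal heart-rate increase. ISA is the ratio of maximal compound-induced to isoprenaline-induced tachycardia.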

Rattus norvegicus [3] = assay: Dose required to produce a 50% increase in blood flow to the autoperfused hindquarters of the anesthetized rat; type: functional
Summary of the method: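 Anesthetized normotensive rats with autoperfused hindquarters. Intravenous bolus doses. ED50 (μmol kg⁻¹) is dose giving 50% increase in hindquarter blood flow, read from a dose-response curve. At least three animals at a minimum of three doses; 95% confidence intervals by Fieller's theorem.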

Rattus norvegicus [4] = assay: Dose required to produce a fall in blood pressure of 40 mmHg in the anesthetized rat; type: functional
Summary of the method: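 Anesthetized normotensive rats dosed by intravenous injection. ED40 (μmol kg⁻¹) is dose lowering blood pressure by 40 mmHg, taken from a dose-response curve. At least three animals, minimum three doses; 95% confidence intervals via Fieller's theorem.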

[5] = target: Beta-1 adrenergic receptor (Homo sapiens) (UniProt P08588); conditions: Felis catus
Felis catus [6] = assay: Intrinsic Sympathomimetic Activity(ISA) determined from the ratio of the maximal compound and isoprenaline induced tachycardia in anesthetized ganglion blocked cats following intravenous administration; type: functional
Summary of the method: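 Anaesthetised cats; cephalic vein cannulated; rectal temperature held at 37 °C. Ganglion block with pempidine 5 mg kg⁻¹ iv, then waited for BP and heart rate to stabilise. Heart rate taken from the BP pulse. Isoprenaline tachycardia curve run at 0.01–10 μg kg⁻¹ iv, then a cumulative compound curve in 50% PEG 400, raised to maximal tachycardia. ISA = maximal compound/isoprenaline tachycardia ratio.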

Felis catus [7] = assay: Beta-1-adrenoceptor antagonsim of compound expressed as inhibition of isoprenaline-induced tachycardia in the ganglion-blocked anesthetized cat at 10 uM/Kg dose; type: functional

Sequence of Beta-1 adrenergic receptor (Homo sapiens) (P08588 whole entry, looked up): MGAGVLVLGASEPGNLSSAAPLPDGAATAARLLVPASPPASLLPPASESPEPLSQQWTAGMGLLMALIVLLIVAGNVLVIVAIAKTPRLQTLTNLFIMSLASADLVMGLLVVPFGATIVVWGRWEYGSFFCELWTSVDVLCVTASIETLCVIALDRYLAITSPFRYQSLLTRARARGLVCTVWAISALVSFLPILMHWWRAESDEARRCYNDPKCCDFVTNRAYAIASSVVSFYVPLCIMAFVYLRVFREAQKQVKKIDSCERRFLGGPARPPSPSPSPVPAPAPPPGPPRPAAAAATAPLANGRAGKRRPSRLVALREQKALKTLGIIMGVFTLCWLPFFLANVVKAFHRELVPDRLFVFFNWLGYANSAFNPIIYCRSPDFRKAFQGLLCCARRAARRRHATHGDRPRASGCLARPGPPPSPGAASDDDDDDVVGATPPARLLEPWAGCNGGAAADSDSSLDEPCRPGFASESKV

SMILES	ID50 [1] [µmol/kg]	ISA [2]	ED50 (Rattus norvegicus [3]) [µmol/kg]	ED40 (Rattus norvegicus [4]) [µM/kg]	ID50 [5] [µmol/kg]	ISA (Felis catus [6])	Inhibition (Felis catus [7]) [%]
Cc1ccccc1OCC(O)CNCC(=O)Nc1ccc(C2=NNC(=O)CC2)cc1 (stereo unspecified)	9	0.55	2	6	–	–	–
NNc1nncc2ccccc12 [HYDRALAZINE]	–	–	0.6	1	–	–	–
N#Cc1ccccc1OCC(O)CNCC(=O)Nc1ccc(C2=NNC(=O)CC2)cc1 (stereo unspecified)	–	0.55	14	30	–	–	–
CC1CC(=O)NN=C1c1ccc(NC(=O)CCNCC(O)COc2ccccc2C#N)cc1 (stereo unspecified)	–	0.63	2.3	1	–	–	–
Br.CC1CC(=O)NN=C1c1ccc(NC(=O)CCNCC(O)COc2ccccc2)cc1 (stereo unspecified)	–	0.86	1.5	0.6	–	–	–
COc1ccccc1OCC(O)CNCCC(=O)Nc1ccc(C2=NNC(=O)CC2)cc1 (stereo unspecified)	–	0.6	4.3	11	0.7	–	–
CC(=O)Nc1ccc(C2=NNC(=O)CC2C)cc1 (stereo unspecified)	–	–	0.1	0.18	–	–	–
COCCc1ccc(OCC(O)CNCCC(=O)Nc2ccc(C3=NNC(=O)CC3C)cc2)cc1 (stereo unspecified)	–	0.04	6	3	2	–	–
Cc1cccc(OCC(O)CNCCC(=O)Nc2ccc(C3=NNC(=O)CC3C)cc2)c1C (stereo unspecified)	–	0.14	2.4	2.5	0.6	–	–
COc1ccccc1OCC(O)CNCC(=O)Nc1ccc(C2=NNC(=O)CC2)cc1 (stereo unspecified)	–	0.42	4.6	11.5	10	–	–
Cc1ccccc1OCC(O)CNCCC(=O)Nc1ccc(C2=NNC(=O)CC2C)cc1 (stereo unspecified)	–	0.59	2	0.5	–	–	–
CC(C)NCC(O)COc1cccc2[nH]ccc12 (stereo unspecified) [PINDOLOL]	–	–	–	–	–	0.7	–
N#Cc1ccccc1OCC(O)CNCCC(=O)Nc1ccc(C2=NNC(=O)CC2)cc1 (stereo unspecified)	–	–	1.7	3.5	> 1	–	–
Cc1ccccc1OCC(O)CNCCC(=O)Nc1ccc(C2=NNC(=O)CC2)cc1 (stereo unspecified)	–	0.14	6	9.4	1.4	–	–
CC1CC(=O)NN=C1c1ccc(NC(=O)CCNCC(O)COc2cccc3[nH]ccc23)cc1.Cl (stereo unspecified)	–	0.46	4.4	2.9	0.09	–	–
COc1ccccc1OCC(O)CNCC(=O)Nc1ccc(C2=NNC(=O)CC2C)cc1 (stereo unspecified)	–	0.37	3	<4	2.6	–	–
Cc1ccccc1OCC(O)CNCC(=O)Nc1ccc(C2=NNC(=O)CC2C)cc1 (stereo unspecified)	–	–	2.7	<2	> 5	–	–
CC(=O)Nc1ccc(C2=NNC(=O)CC2)cc1	–	–	4	1	–	–	–
C=CCOc1ccccc1OCC(O)CNC(C)C (stereo unspecified)	–	0.2	–	–	0.04	–	–
COc1ccccc1OCC(O)CNCCC(=O)Nc1ccc(C2=NNC(=O)CC2C)cc1 (stereo unspecified)	–	0.48	3	2	0.7	–	–
O=C1CCC(c2ccc(NC(=O)CNCC(O)COc3cccc4ccccc34)cc2)=NN1 (stereo unspecified)	–	0.1	1.4	28	–	–	30
CC1CC(=O)NN=C1c1ccc(NC(=O)CCNCC(O)COc2ccccc2S(C)(=O)=O)cc1.Cl (stereo unspecified)	–	< 0.3	2.4	3.9	4	–	–
CC1CC(=O)NN=C1c1ccc(NC(=O)CCN)cc1 (stereo unspecified)	–	–	0.2	0.2	–	–	–
CC(C)(C)NCC(O)COc1ccccc1-c1ccc(NN)nn1 (stereo unspecified) [PRIZIDILOL]	–	0.2	10	14	0.06	–	–
Nc1ccc(-c2ccc(O)nn2)cc1	–	–	20	1	–	–	–
CC1CC(=O)NN=C1c1ccc(NC(=O)CCNCC(O)COc2ccccc2N2CCOCC2)cc1 (stereo unspecified)	–	0.24	1.8	3.6	0.5	–	–
CC1CC(=O)NN=C1c1ccc(NC(=O)CNCC(O)COc2ccccc2C#N)cc1 (stereo unspecified)	–	0.53	0.9	2	> 8	–	–
CC1CC(=O)NN=C1c1ccc(NC(=O)CCNCC(O)COc2ccc(CCOCC3CC3)cc2)cc1 (stereo unspecified)	–	0.05	1.6	2.4	1	–	–
